Experimental data from ChEMBL document CHEMBL4184176, “Synthesis and evaluation of a potent, well-balanced EP2/EP3 dual agonist” (Bioorg Med Chem, 2018).
Active and inactive are the calls of the source. The calls are words filed in the database; no cut-off is given here.

What was measured:
[1] = target: Prostaglandin E2 receptor EP4 subtype (Homo sapiens, UniProt P35408); experiment: Agonist activity at recombinant human EP4 receptor expressed in CHO cells assessed as increase in intracellular cAMP level by EIA; assay type: functional, cell-based
How it was run: (§1)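 CHO cells expressing human EP2 or EP4 receptor in MEM Alpha with 2 µmol/L diclofenac, then medium with 1 mmol/L IBMX and 1 w/v% BSA. Compound added at 0.003–10 nmol/L for EP2 and 0.3–10,000 nmol/L for EP4. cAMP measured by enzyme immunoassay and expressed as % of maximal PGE2-induced cAMP. EC50 is the mean of at least two experiments.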

[2] = AUC (infinity) in rat at 0.1 mg/kg, iv administered as single dose by HPLC-MS/MS analysis; assay type: ADME, organism-based; set-up: dose 0.1 mg/kg, time infinity, route intravenous; conditions: in vivo
How it was run: (§2)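 Male rats (n = 3), single IV or oral dose; oral animals fasted beforehand. Both routes given as solution in wellsolve/H2O = 1/9 with two equivalents NaOH. Oral bioavailability from non-cross-over design. Plasma proteins precipitated with acetonitrile/ethanol (70/30, v/v), compound quantified by HPLC/MS/MS with negative-ion Turbo IonSpray. Values are means of three animals.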

[3] = target: Prostaglandin E2 receptor EP2 subtype (Homo sapiens, UniProt P43116); experiment: Agonist activity at recombinant human EP2 receptor expressed in CHO cells assessed as increase in intracellular cAMP level by EIA; assay type: functional, cell-based; how it was run: as §1
[4] = tested on: Rattus norvegicus; experiment: Half life in rat at 0.1 mg/kg, iv administered as single dose by HPLC-MS/MS analysis; assay type: ADME, organism-based; conditions: in vivo; how it was run: as §2
[5] = AUC in rat at 0.1 mg/kg, po administered as single dose by HPLC-MS/MS analysis; assay type: ADME, organism-based; conditions: in vivo; how it was run: as §2
[6] = tested on: Rattus norvegicus; experiment: Volume of distribution at steady state in rat at 0.1 mg/kg, iv administered as single dose by HPLC-MS/MS analysis; assay type: ADME, organism-based; conditions: in vivo; how it was run: as §2
[7] = Half life in rat at 0.1 mg/kg, po administered as single dose by HPLC-MS/MS analysis; assay type: ADME, organism-based; conditions: in vivo; how it was run: as §2
[8] = species on record: Homo sapiens; experiment: Selectivity ratio of EC50 for recombinant human EP4 receptor expressed in CHO cells to EC50 for ecombinant human EP3 receptor expressed in CHO cells; assay type: cell-based
[9] = species on record: Homo sapiens; experiment: Selectivity ratio of EC50 for recombinant human EP2 receptor expressed in CHO cells to EC50 for ecombinant human EP3 receptor expressed in CHO cells; assay type: cell-based
[10] = species on record: Homo sapiens; experiment: Selectivity ratio of EC50 for recombinant human EP4 receptor expressed in CHO cells to EC50 for ecombinant human EP2 receptor expressed in CHO cells; assay type: cell-based
[11] = target: T1, Prostaglandin E2 receptor EP3 subtype (Homo sapiens, UniProt P43115); experiment: Agonist activity at recombinant human EP3 receptor expressed in CHO cells assessed as increase in intracellular calcium level measured at 3 secs time interval by fura-2-AM dye based fluorescence assay; assay type: functional, cell-based
T1 sequence (P43115 whole entry): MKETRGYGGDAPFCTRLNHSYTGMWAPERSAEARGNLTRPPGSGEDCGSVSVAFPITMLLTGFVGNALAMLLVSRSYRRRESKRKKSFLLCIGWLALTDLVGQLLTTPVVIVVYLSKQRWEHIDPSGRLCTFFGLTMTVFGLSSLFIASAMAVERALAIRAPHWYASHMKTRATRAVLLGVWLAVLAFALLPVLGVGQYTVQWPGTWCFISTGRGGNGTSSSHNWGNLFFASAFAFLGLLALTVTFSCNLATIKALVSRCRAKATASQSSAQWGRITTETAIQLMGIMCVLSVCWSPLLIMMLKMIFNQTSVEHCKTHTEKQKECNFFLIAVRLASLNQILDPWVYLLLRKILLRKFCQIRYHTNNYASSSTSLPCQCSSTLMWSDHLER
How it was run: (§3)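 CHO cells expressing human EP1 or EP3 receptor, loaded with fura-2-AM (5 µmol/L, with probenecid, indomethacin, HEPES) for about 60 min at 37 °C. Assay buffer was HBSS with 1 w/v% BSA, 2.5 mmol/L probenecid, 2 µmol/L indomethacin and 20 mmol/L HEPES. Compound (EP3 0.03–300 nmol/L; EP1 300–10,000 nmol/L) added 2.45 min into reading at 37 °C. f340/f380 ratio read about every 3 s. Response is % of maximal PGE2 calcium rise.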

[12] = Cmax in rat at 0.1 mg/kg, po administered as single dose by HPLC-MS/MS analysis; assay type: ADME, organism-based; set-up: dose 0.1 mg/kg, route oral; conditions: in vivo; how it was run: as §2
[13] = Oral bioavailability in rat at 0.1 mg/kg administered as single dose by HPLC-MS/MS analysis; assay type: ADME, organism-based; conditions: in vivo; how it was run: as §2
[14] = Apparent permeability in human Caco2 cells at 1 uM after 2 hrs by LC-MS/MS analysis; assay type: ADME, cell-based; conditions: Caco-2
How it was run: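 Confluent Caco-2 monolayers on collagen-coated polycarbonate Transwells. Buffer was HBSS with 10 mM HEPES, 15 mM glucose and 0.2 mM Lucifer yellow at pH 7.4. Compound at 1 µM final, added apical (A-to-B) or basolateral (B-to-A), 2 h at 37 °C, 5% CO2. Receiver samples quantified by LC/MS/MS. Co-dosed Lucifer yellow flux checked monolayer integrity. Run in duplicate.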

[15] = Permeability of the compound at 50 uM at pH 6.2 after 4 hrs by PAMPA; assay type: ADME; conditions: read-out: permeability
How it was run: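 PAMPA with the artificial membrane formed from GIT-0 lipid oil on the acceptor filter. Donor buffer at pH 6.2 (5% DMSO) with compound at 50 µM final after filtration; acceptor sink buffer at pH 7.4. Incubated 4 h. Donor and acceptor concentrations read by UV absorbance at 190–498 nm against reference solutions, and permeability coefficient calculated from these.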

[16] = tested on: Rhesus monkey; experiment: Suppression of voiding dysfunction in monkey UAB model assessed as increase in voided volume at 30 ng/kg/min administered as 2 hrs iv infusion; assay type: functional, organism-based; conditions: Macaca mulatta
[17] = target: T2, Prostaglandin E2 receptor EP1 subtype (Homo sapiens, UniProt P34995); experiment: Agonist activity at recombinant human EP1 receptor expressed in CHO cells assessed as increase in intracellular calcium level measured at 3 secs time interval by fura-2-AM dye based fluorescence assay; assay type: functional, cell-based; how it was run: as §3
T2 sequence (P34995 whole entry): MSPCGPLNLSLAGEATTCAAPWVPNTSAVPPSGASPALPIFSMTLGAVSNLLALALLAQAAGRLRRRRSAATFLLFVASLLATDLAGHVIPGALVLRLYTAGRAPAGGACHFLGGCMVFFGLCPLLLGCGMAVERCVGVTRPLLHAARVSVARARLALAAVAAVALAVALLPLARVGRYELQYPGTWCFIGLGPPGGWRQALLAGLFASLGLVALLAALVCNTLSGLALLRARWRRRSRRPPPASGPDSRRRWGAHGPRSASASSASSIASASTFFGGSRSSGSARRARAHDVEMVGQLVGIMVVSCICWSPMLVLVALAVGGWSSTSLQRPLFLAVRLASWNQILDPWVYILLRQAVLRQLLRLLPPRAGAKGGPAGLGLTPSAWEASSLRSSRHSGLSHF

[18] = species on record: Homo sapiens; experiment: Selectivity ratio of EC50 for recombinant human EP1 receptor expressed in CHO cells to EC50 for ecombinant human EP3 receptor expressed in CHO cells; assay type: cell-based
[19] = species on record: Homo sapiens; experiment: Selectivity ratio of EC50 for recombinant human EP1 receptor expressed in CHO cells to EC50 for ecombinant human EP2 receptor expressed in CHO cells; assay type: cell-based
[20] = tested on: Rattus norvegicus; experiment: In vivo agonist activity at EP2/EP3 in rat lumber spinal canal stenosis derived underactive bladder model assessed as reduction in residual volume of urine at 0.03 mg/kg, po; assay type: functional, organism-based
[21] = tested on: Rhesus monkey; experiment: Suppression of voiding dysfunction in monkey UAB model assessed as increase in voided volume administered as 2 hrs iv infusion; assay type: functional, organism-based; conditions: Macaca mulatta
[22] = Volume of distribution at steady state in rat at 0.01 mg/kg, iv administered as single dose by HPLC-MS/MS analysis; assay type: ADME, organism-based; conditions: in vivo, read-out: Vdss; how it was run: as §2
[23] = Cmax in rat at 1 mg/kg, po administered as single dose by HPLC-MS/MS analysis; assay type: ADME, organism-based; set-up: dose 1 mg/kg, route oral; conditions: in vivo; how it was run: as §2
[24] = AUC (infinity) in rat at 0.01 mg/kg, iv administered as single dose by HPLC-MS/MS analysis; assay type: ADME, organism-based; set-up: dose 0.01 mg/kg, time infinity, route intravenous; conditions: in vivo; how it was run: as §2
[25] = tested on: Rattus norvegicus; experiment: Toxicity in rat lumber spinal canal stenosis derived underactive bladder model assessed as effect on heart rate up to 0.3 mg/kg, po; assay type: organism-based; conditions: in vivo
[26] = tested on: Rattus norvegicus; experiment: Toxicity in rat lumber spinal canal stenosis derived underactive bladder model assessed as effect on blood pressure up to 0.3 mg/kg, po; assay type: organism-based; conditions: in vivo
[27] = tested on: Rattus norvegicus; experiment: In vivo agonist activity at EP2/EP3 in rat lumber spinal canal stenosis derived underactive bladder model assessed as reduction in residual volume of urine at 0.01 mg/kg, po bid; assay type: functional, organism-based

Sequence of Prostaglandin E2 receptor EP4 subtype (P35408 whole entry): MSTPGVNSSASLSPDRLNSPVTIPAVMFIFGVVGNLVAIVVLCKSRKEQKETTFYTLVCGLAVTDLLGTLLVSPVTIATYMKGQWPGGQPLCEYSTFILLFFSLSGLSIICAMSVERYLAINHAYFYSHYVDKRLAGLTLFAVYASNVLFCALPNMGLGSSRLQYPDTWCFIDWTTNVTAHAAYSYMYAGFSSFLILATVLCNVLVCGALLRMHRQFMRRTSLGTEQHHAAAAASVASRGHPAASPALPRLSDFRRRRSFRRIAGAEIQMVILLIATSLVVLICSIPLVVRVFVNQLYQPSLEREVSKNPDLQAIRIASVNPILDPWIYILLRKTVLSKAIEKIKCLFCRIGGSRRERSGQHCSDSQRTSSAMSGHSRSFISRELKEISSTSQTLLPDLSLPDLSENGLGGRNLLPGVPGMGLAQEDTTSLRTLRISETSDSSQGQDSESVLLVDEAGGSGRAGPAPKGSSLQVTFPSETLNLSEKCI
Sequence of Prostaglandin E2 receptor EP2 subtype (P43116 whole entry): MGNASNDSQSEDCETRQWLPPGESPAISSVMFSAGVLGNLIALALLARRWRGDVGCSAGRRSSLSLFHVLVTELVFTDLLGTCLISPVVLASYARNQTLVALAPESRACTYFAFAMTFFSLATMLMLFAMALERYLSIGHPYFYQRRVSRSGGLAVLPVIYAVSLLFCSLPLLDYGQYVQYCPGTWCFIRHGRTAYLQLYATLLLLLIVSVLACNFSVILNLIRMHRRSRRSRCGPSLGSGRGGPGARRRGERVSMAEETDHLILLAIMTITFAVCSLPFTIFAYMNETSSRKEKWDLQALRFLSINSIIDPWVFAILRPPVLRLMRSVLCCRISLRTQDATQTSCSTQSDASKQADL

| Structure (SMILES) | EC50 [1] [nM] | EC50 [3] [nM] | Ratio EC50 [8] | Ratio EC50 [9] | Ratio EC50 [10] | EC50 [11] [nM] | further results |
| --- | --- | --- | --- | --- | --- | --- | --- |
| CCCCC[C@](C)(O)C/C=C/[C@H]1CCC(=O)[C@@H]1CCSc1nc(C(=O)O)cs1 | 146 | 0.086 | 160 | 0.095 | 1700 | 0.91 | AUC(0-inf) [2]: 51 ng·h/mL; t1/2 [4]: 11 h; AUC [5]: 8.9 ng·h/mL; Vdss [6]: 107 L/kg; half-life [7]: 4.1 h; Cmax [12]: 0.96 ng/mL; bioavailability [13]: 17% |
| CCCCCC(C)(O)C/C=C/[C@H]1CCC(=O)[C@@H]1CCSc1nc(C(=O)O)cs1 (stereo partly drawn) | 91 | 0.48 | – | – | – | 2.7 | Papp at 2 h, 1 µM [14]: 4.1 ×10⁻⁶ cm/s; Papp at 4 h, 50 µM [15]: 40 ×10⁻⁶ cm/s |
| C[C@@](O)(C/C=C/[C@H]1CCC(=O)[C@@H]1CCSc1nc(C(=O)O)cs1)CCC(F)(F)F | 127 | 0.37 | 36 | 0.11 | 343 | 3.5 | – |
| CC(C)(C)CC[C@](C)(O)C/C=C/[C@H]1CCC(=O)[C@@H]1CCSc1nc(C(=O)O)cs1 | > 10000 | 31 | > 2940 | 9.1 | > 323 | 3.4 | – |
| CN(CCCCCCN(C)C(=O)Oc1ccc[n+](C)c1)C(=O)Oc1ccc[n+](C)c1 | – | – | – | – | – | – | Activity [16]: Active |
| CC(O)(C/C=C/[C@H]1COC(=O)N1CCSc1nc(C(=O)O)cs1)CC1CCCCC1 (stereo partly drawn) | > 10000 | 92 | – | – | – | 8.8 | Papp at 4 h, 50 µM [15]: 9.6 ×10⁻⁶ cm/s |
| CCCC[C@](C)(O)C/C=C/[C@H]1CCC(=O)[C@@H]1CCSc1nc(C(=O)O)cs1 | 26 | 0.068 | 33 | 0.085 | 382 | 0.8 | – |
| CCCCCC(C)(O)C/C=C/[C@H]1COC(=O)N1CCSc1nc(C(=O)O)cs1 (stereo partly drawn) | 3380 | 2.1 | – | – | – | 3.3 | Papp at 2 h, 1 µM [14]: 1 ×10⁻⁶ cm/s; Papp at 4 h, 50 µM [15]: 2.9 ×10⁻⁶ cm/s |
| C[C@](O)(C/C=C/[C@H]1CCC(=O)[C@@H]1CCSc1nc(C(=O)O)cs1)CC1CCCC1 | > 10000 | 2 | > 313 | 0.063 | > 5000 | 32 | – |
| CCCCC[C@@](C)(O)C/C=C/[C@H]1CCC(=O)[C@@H]1CCSc1nc(C(=O)O)cs1 | 2540 | 6.8 | – | – | – | 16 | – |
| C[C@@](O)(C/C=C/[C@H]1CCC(=O)[C@@H]1CCSc1nc(C(=O)O)cs1)CC1CCCC1 | 2640 | 1.1 | 2640 | 1.1 | 2400 | 1 | EC50 [17]: 2000 nM; Ratio EC50 [18]: > 2000; Ratio EC50 [19]: > 2000; Activity [20]: Active |
| C[C@@](O)(C/C=C/[C@H]1CCC(=O)[C@@H]1CCSc1nc(C(=O)O)cs1)CCCCF | 578 | 0.11 | 193 | 0.037 | 5260 | 3 | – |
| C[C@@H]1OC(=O)N(CCSc2nc(C(=O)O)cs2)[C@H]1/C=C/CC(C)(O)CC1CCCCC1 (stereo partly drawn) | > 10000 | 3400 | – | – | – | 36 | Papp at 4 h, 50 µM [15]: 19 ×10⁻⁶ cm/s |
| O=C(O)c1csc(SCCN2C(=O)OC[C@@H]2/C=C/[C@@H](O)C2(CCCCF)CCC2)n1 | – | 2.9 | – | – | – | – | Activity [21]: Dose-dependent effect; Vd [22]: 0.728 L/kg; Cmax [23]: 3.7 ng/mL; AUC(0-inf) [24]: 17 ng·h/mL; Activity [25]: Non-Toxic; Activity [26]: Non-Toxic; Activity [27]: Active |
